HSF1 inhib: HSF1 inhibitors in luciferase reporter cells, primary screen, cell-based, NIH3T3, luminescence. NIH3T3-HGL HSE-luciferase, MG132-induced, luminescence 8 h; stronger effect = lower value. activity change, negative = inhibition, % at 7.5 µM (by protocol). hit rate 0.77% among 300,000. AID 2098, 2009;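 active = more than half of replicate wells show activity change below -50%, luminescence cut by over half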;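 note: luciferase reports HSF-1 transcriptional activity via heat shock element; 0% = median of DMSO wells and -100% = zero luminescence signal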
STAT3 activator: IL-6 driven STAT3 reporter potentiators, primary screen, U3A cells, luciferase, luminescence, MLSCN library; AID 871, 2007; activation (% of control), % at 5.6 µM; hit rate 0.91% among 190,000; IL-6 STAT3-luciferase reporter; 100% = signal with IL-6 EC80 alone;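 active = activation above the screen-wide mean of compound activation plus 3 SD, cut at about 130% in these data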;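 note: 0% = background luminescence of wells with medium and substrate only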
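Material: STAT3-luciferase reporter U3A cells. Controls: IL-6-treated wells, 100% activation. Read-out: % activation versus median of IL-6-stimulated wells. Probe or stimulus: IL-6 stimulus at 33 ng/mL final. Timing: compound 1 h, then IL-6 6 h at 37 °C. Signal: reporter luminescence signal.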
AHR activator: AHR activators, primary screen, cell-based, luminescence, luciferase reporter, human | Aryl hydrocarbon receptor (Homo sapiens), P35869 | AHR-responsive luciferase reporter cells | activation, % at 5 µM | hit rate 2.5% among 320,000; in the data active = activation above about 47%;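 note: 0% = vehicle wells and 100% = reference agonist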
Hsp70 activator: Hsp70 transcriptional activators, primary screen, cell-based, HeLa, Hsp70 promoter luciferase, luminescence, 10 µM | activation, % at 10 µM | hit rate 0.04% among 200,000 | HeLa Hsp70 promoter luciferase reporter; scaled: vehicle 0, proteasome-inhibitor control 100%;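 active = activation above the mean across all tested compounds plus 3 SD, cutoff set per campaign, cut at about 5.5% in these data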;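 note: 100% = MG132 at 30 µM as the positive control and 0% = DMSO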
PolyA inhibitor: polyadenylation inhibitors in yeast reporter cells, primary screen, luminescence, S. cerevisiae. S. cerevisiae SKY197-pL101 polyadenylation reporter, beta-gal luminescence; efflux-impaired pdr1/pdr3 knockout yeast; score 100 = 6 SD above DMSO. activity score, % at 12 µM. hit rate 0.02% among 300,000. AID 1875, 2009;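 active = lowest replicate activity score at least 50, where 100 means six control SD above control mean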;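 note: yeast exposed to compound for 9 h at 30 °C; higher score means more reporter readthrough which indicates perturbed polyadenylation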
PERK inh: block of dimerizer-induced PERK translation repression, primary screen, PERK inhibitor project, CHO PERK-DD cells, SEAP luminescence, HTS; hit rate 0.17% among 220,000; inhibition, % at 5.6 µM; CHO PERK-DD fusion, SEAP luminescence translation reporter;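 active = inhibition above the mean inhibition of all tested compounds plus 3 SD, set separately per screening campaign, cut at about 2.9% in these data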;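 note: PERK kinase domain activated by AP20187 dimerizer at 100 nM; 0% = DMSO with dimerizer and 100% = rapamycin at 8.4 µM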
Target sequence (Q9NZJ5 whole entry, looked up, the tested form may be a part): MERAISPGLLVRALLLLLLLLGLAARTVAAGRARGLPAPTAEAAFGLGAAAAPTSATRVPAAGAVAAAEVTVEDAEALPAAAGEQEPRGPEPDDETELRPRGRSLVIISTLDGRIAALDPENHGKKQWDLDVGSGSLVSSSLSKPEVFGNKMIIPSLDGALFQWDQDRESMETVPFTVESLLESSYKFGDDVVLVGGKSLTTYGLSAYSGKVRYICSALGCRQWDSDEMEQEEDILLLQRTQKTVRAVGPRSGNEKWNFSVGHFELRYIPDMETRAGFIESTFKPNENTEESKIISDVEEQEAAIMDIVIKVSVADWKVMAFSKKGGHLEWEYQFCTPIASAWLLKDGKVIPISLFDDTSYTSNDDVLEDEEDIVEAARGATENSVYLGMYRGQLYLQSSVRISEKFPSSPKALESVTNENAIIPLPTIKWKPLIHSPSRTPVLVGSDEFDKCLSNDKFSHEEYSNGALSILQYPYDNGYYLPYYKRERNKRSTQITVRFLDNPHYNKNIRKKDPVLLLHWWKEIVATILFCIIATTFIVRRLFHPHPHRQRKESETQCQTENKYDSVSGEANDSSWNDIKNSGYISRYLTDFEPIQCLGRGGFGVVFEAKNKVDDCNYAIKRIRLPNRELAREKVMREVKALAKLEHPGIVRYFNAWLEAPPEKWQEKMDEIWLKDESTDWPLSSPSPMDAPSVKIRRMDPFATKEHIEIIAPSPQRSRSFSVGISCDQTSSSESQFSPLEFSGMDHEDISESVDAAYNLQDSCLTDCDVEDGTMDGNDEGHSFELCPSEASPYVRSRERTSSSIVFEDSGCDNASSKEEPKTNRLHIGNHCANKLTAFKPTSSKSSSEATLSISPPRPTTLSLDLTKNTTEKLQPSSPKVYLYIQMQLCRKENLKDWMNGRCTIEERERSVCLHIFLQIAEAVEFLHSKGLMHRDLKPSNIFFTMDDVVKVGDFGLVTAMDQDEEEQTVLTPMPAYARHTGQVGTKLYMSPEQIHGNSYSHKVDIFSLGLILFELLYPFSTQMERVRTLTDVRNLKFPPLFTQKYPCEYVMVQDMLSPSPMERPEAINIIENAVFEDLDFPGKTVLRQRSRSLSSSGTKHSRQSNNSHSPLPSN
An asterisk follows results filed as active; ? = inconclusive; . = not tested or not shown. This is a sample that favours compounds with a hit; in the whole collection about 3.6% have one here.

SMILES	HSF1 inhib	STAT3 activator	AHR activator	Hsp70 activator	PolyA inhibitor	PERK inh
CCOC(=O)C1=C(C)NC(C)=C(C(=O)OCC)C1C(=O)OCC(=O)NCCc1ccccc1	.	.	5.8	.	.	.
CCOCC(=O)Nc1c(C(=O)Nc2ccc3c(c2)OCCO3)oc2ccccc12	11.7	100.3	64.9*	0.0	-19.8	-0.5
Cn1c(N/N=C2\CCCc3ccccc32)nc2c1c(=O)n(Cc1ccccc1)c(=O)n2C	-6.3	103.8	9.7	0.2	9.9	0.9
COc1ccc(NC(=O)c2cc(-c3ccccc3Cl)on2)cc1	17.2	.	55.7*	.	6.1	.
COc1cccc(OCCCn2cc(/C=C3/C(=N)N4C=C(C)SC4=NC3=O)c3ccccc32)c1	0.9	92.3	50.7*	-0.5	4.0	-0.2
CCS(=O)(=O)c1ncc(Cl)c(C(=O)Nc2ccc(S(=O)(=O)N3CCCC(C)C3)cc2)n1 (stereo unspecified)	-79.5*	.	-2.8	.	-19.0	.
O=C(O)c1ccc(-c2noc(-c3ccccc3Cl)n2)cc1	17.7	.	-3.1	.	6.5	.
CCOc1ccc(NC(=O)c2ccc3c(=O)n(-c4ccc(OC)cc4OC)c(=S)[nH]c3c2)cc1	-80.9*	.	-1.8	.	-0.1	.
CC(C)CN1C(=O)NC(NS(=O)(=O)c2ccc(N)cc2)(C(F)(F)F)C1=O (stereo unspecified)	3.2	105.4	-2.5	-0.1	-8.4	0.8
COC(=O)c1ccc(C)c(NC(=O)CCNC(=O)c2ccc([N+](=O)[O-])cc2)c1	4.5	100.2	-2.9	-0.2	1.7	-0.1
c1ccc(-c2nc(-c3cccnc3)cs2)cc1	9.3	.	.	.	-12.1	.
COc1cc(/C=N/NC(=O)/C(=C\c2ccc3c(c2)OCO3)NC(=O)c2ccccc2)ccc1O	-28.7	109.0	69.0*	-0.4	-15.7	0.0
COc1ccc(NC(=O)CSc2ccc3nnc(-c4cccnc4)n3n2)cc1	-6.8	.	3.0	.	-30.3	.
Cc1ccc2c(c1)N=C(c1ccccc1)CC(C(Cl)Cl)=N2	43.1	.	61.8*	.	-2.2	-1.2
Cc1nn2cc(-c3ccccc3)nc2s1	8.2	57.9	-0.3	-0.2	11.8	1.0
O=C(c1cc2cc(Cl)ccc2[nH]1)N1CCN(C(=O)c2ccco2)CC1	-2.4	.	22.8	.	0.5	.
CCOC(=O)c1c(NCCN(C)C)c2ccccc2[nH]c1=O	-6.2	.	1.6	.	5.8	0.5
CCn1c2ccccc2c2cc(NC(=O)CSc3nnc(-c4ccccc4)o3)ccc21	-1.5	91.3	43.8	-0.4	11.5	0.1
Cc1ccc2oc(-c3cccc(NC(=O)c4ccc(Br)o4)c3)nc2c1	7.4	111.3	59.5*	-0.1	-10.4	0.4
CC1CCCN(c2ncnc3c2cnn3-c2ccccc2)C1 (stereo unspecified)	-60.8*	.	25.8	.	8.0	.
Cc1cc(C)c2[nH]c(C(=O)Nc3ccc4c(c3)OCO4)cc2c1	14.5	.	-2.0	.	-2.0	-0.8
CCc1onc(C)c1C(=O)Nc1ccc2c(c1)OCO2	1.5	103.2	58.1*	0.0	-3.6	0.0
Cc1cccc(NC(=O)COC(=O)c2ccccc2SCC(=O)N2CCCC2)c1	8.0	.	3.9	.	7.6	.
CCc1ccc(OCC(=O)Nc2ccc3[nH]ncc3c2)cc1	2.3	.	3.3	.	-9.3	.
CCOC(=O)CN1C(=O)C2(OCCCO2)c2cc(Br)ccc21	4.3	.	-2.0	.	4.3	.
SMILES	HSF1 inhib	STAT3 activator	AHR activator	Hsp70 activator	PolyA inhibitor	PERK inh
CSc1nsc(SC)c1C(=O)Nc1ccc(C)cc1	2.8	101.1	33.0	-0.2	-7.9	-0.2
O=C(COC(=O)c1ccccc1[N+](=O)[O-])c1ccc2c(c1)OCO2	-66.4*	.	-3.0	.	0.5	.
CC(C)CNC(=O)c1c(F)c(F)c(F)c(F)c1F	-2.8	102.2	0.4	-0.2	-3.5	0.4
CCOc1ccc(NC(=O)c2c(OC)cccc2OC)cc1	-2.2	107.0	50.8*	0.1	28.0	-0.1
Cc1ccc(Cn2c(C(C)Nc3nc(-c4ccc(F)cc4)cs3)nc3cc(Cl)c(Cl)cc32)cc1 (stereo unspecified)	-5.7	.	58.8*	.	?	.
Cc1ccc(S(=O)(=O)NCC(=O)NC2CC2)cc1	2.8	.	-1.0	.	13.2	.
COc1ccc(C(=O)OCC(=O)c2c[nH]c3ccccc23)cc1OC	.	.	32.0	.	.	.
COC(=O)c1ccc(/C=C/C(=O)OCC(=O)c2ccc[nH]2)cc1	.	.	1.6	.	.	.
CCO/C([O-])=N/c1sn[n+](C)c1C	-9.2	.	1.2	.	10.4	1.0
COc1ccc2cc(-c3ccccc3)ncc2c1	35.3	.	22.3	.	-14.5	.
CCOc1ccc(Br)cc1C(=O)N/N=C/c1c[nH]c2ccccc12	-4.6	.	47.3*	.	-13.9	.
COc1ccccc1-c1nc(C(N)=O)c2[nH]c(=O)n(-c3cccc(C)c3)c2n1	2.2	103.0	66.0*	0.1	-0.2	-0.1
Cc1cc(C(=O)N/N=C/c2c[nH]c3ccccc23)cs1	19.0	96.6	32.0	0.0	33.0	0.8
CCN(c1ccccc1)S(=O)(=O)c1cnc[nH]1	-69.9*	101.3	5.9	-0.3	7.8	0.1
Cc1ccc2c(C(=O)CN3CCN(C(=O)c4ccco4)CC3)c(C)[nH]c2c1	9.1	.	53.3*	.	-28.6	-1.3
CCc1ccc(CN(C)C(=O)C2CCC(=O)N(Cc3ccccn3)C2)cc1 (stereo unspecified)	0.3	.	-1.7	.	-6.1	.
O=C(NCc1ccc2c(c1)OCO2)c1nc(S(=O)(=O)Cc2ccccc2)ncc1Cl	-88.8*	.	1.9	.	-12.1	.
CN(C)S(=O)(=O)c1cccc(COC(=O)Cc2c(F)cccc2Cl)c1	-3.4	.	1.9	.	0.0	.
CCOC(=O)c1cc2c(=O)n3cccc(C)c3nc2n(CCOC)c1=NC(C)=O	-62.8*	.	1.3	.	6.5	-0.6
O=S(=O)(c1ccc(N2CCN(CCO)CC2)nc1)N1CCOCC1	-10.5	.	1.4	.	-0.2	.
COc1cc(C(=O)NC2CCN(Cc3nnnn3Cc3cccs3)CC2)cc(OC)c1OC	-67.8*	98.7	-4.1	-0.4	1.8	0.0
CCN(CC)CCn1c(=N)n(CCO)c2ccccc21	-13.0	103.8	-1.1	-0.1	36.9	1.0
CSc1ccccc1NC(=O)c1noc(C)c1[N+](=O)[O-]	-3.4	.	1.3	.	-11.6	.
CC(C#N)On1c(SC(C)C#N)nc2ccccc2c1=O (stereo unspecified)	-1.5	107.5	1.0	-0.2	12.7	0.4
O=C(CNCc1ccccn1)Nc1ccc([N+](=O)[O-])cc1C(=O)Nc1ccccc1F	2.0	.	74.8*	.	-0.8	.
CCOC(=O)Cc1csc(SCC(=O)NC2CCC(C)CC2)n1 (stereo unspecified)	1.4	.	0.7	.	13.3	.
COc1ccc(OC)c(Nc2cc(C)c3ccccc3n2)c1	-6.6	.	48.8*	.	-6.4	.
